{
  "source": "paper PMC9933479",
  "about": "(ACS Omega, 2023)",
  "key": {"[1]": {"tested_on": "normal human embryonic kidney cells (HEK293)", "experiment": "Selectivity index versus normal cell line", "assay_type": "cell-based"}, "[2]": {"tested_on": "HCT-116 (colon carcinoma)", "experiment": "MTT assay, cytotoxicity/growth inhibition", "assay_type": "cell-based", "settings": "Homo sapiens", "method_in_brief": "(§1)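 Cells were grown in RPMI (A549, HCT-116, PC-3) or DMEM (MCF-7) with 10% FBS at 37 °C and 5% CO2. Seeding per well was […] and PC-3 8 × 10^4 cells. […] MTT 250 μg/mL, 4 h; DMSO; A570; triplicate; mean ± SE.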"}, "[3]": {"tested_on": "PC-3 (prostate carcinoma)", "experiment": "MTT assay, cytotoxicity/growth inhibition", "assay_type": "cell-based", "settings": "Homo sapiens", "method_in_brief": "as §1"}, "HOP62": {"tested_on": "HOP62", "experiment": "In vitro cytotoxicity, expanded lung cancer panel", "assay_type": "cell-based", "settings": "Homo sapiens, HOP-62"}, "HOP92": {"tested_on": "HOP92", "experiment": "In vitro cytotoxicity, expanded lung cancer panel", "assay_type": "cell-based", "settings": "Homo sapiens, HOP-92"}, "A549 (lung carcinoma)": {"tested_on": "A549 (lung carcinoma)", "experiment": "MTT assay, cytotoxicity/growth inhibition", "assay_type": "cell-based, human", "method_in_brief": "as §1"}, "A549 cells [4]": {"tested_on": "A549 cells", "experiment": "DAPI staining, nuclear morphology / apoptosis", "assay_type": "cell-based, human", "settings": "A549, 1, 3.5 and 5 μM, 48 h", "method_in_brief": "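A549 cells (3 × 10^4 per well) were grown 48 h, then exposed to test compound at 1, 3.5 and 5 μM for 48 h. Cells were washed in PBS, fixed in ice-cold 4% paraformaldehyde for 20 min and permeabilised with 0.25% Triton X-100. Staining was DAPI at 1 μg/mL final for 30 min, read by fluorescence microscopy. Cisplatin 17 μM was the positive control.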"}, "A549 cells [5]": {"tested_on": "A549 cells", "experiment": "Intracellular ROS, DCFDA/DCFHDA staining", "assay_type": "cell-based, human", "settings": "A549, DCFDA dye, 48 h", "method_in_brief": "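Seeded A549 cells (3 × 10^4 per well) adhered 24 h at 37 °C, then received test compound at 1, 3.5 or 5 μM for 48 h. Cells were loaded with 10 μM DCFHDA for 30 min at 37 °C and moved to PBS. Intracellular ROS was imaged by fluorescence microscopy. H2O2 (0.05%) was the positive control.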"}, "A549 cells [6]": {"tested_on": "A549 cells", "experiment": "Mitochondrial membrane potential, Rhodamine-123 staining", "assay_type": "cell-based, human", "settings": "A549, Rh-123 dye, 1, 3.5 and 5 μM, 48 h, versus untreated cells", "method_in_brief": "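A549 cells (3 × 10^4 per well) adhered 24 h at 37 °C and were treated with test compound at 1, 3.5 and 5 μM for 48 h. They were stained with 10 μM rhodamine-123 for 30 min at 37 °C and washed in PBS. Fluorescence microscopy read mitochondrial membrane potential as Rh-123 fluorescence, compared with untreated cells.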"}, "MCF-7 (breast carcinoma)": {"tested_on": "MCF-7 (breast carcinoma)", "experiment": "MTT assay, cytotoxicity/growth inhibition", "assay_type": "cell-based", "settings": "Homo sapiens", "method_in_brief": "as §1"}},
  "note": "Entries after “also recorded” stand apart in the source; their conditions may differ.",
  "data": [
    {"smiles": "COc1ccc(CC(=O)OCC2=CCC3[C@](C)(CO)[C@H](O)CC[C@@]3(C)[C@@H]2/C=C/C2=CCOC2=O)cc1", "note": "(stereo partly drawn) [Compound 9s, ((1S,5R,6R,8aR)-6-Hydroxy-5-(hydroxymethyl)-5,8a-dimethyl-1-((E)-2-(2-oxo-2,5-dihydrofuran-3-yl)vinyl)-1,4,4a,5,6,7,8,8a-octahydronaphthalen-2-yl)methyl 2-(4-Methoxyphenyl)acetate]", "values": [
      {"measurement": "selectivity index (SI) wrt HEK cell line", "setting": "[1]; A549 versus HEK293", "result": 13.9},
      {"measurement": "selectivity index (SI) wrt HEK cell line", "setting": "[1]; HOP62 versus HEK293", "result": 3.7},
      {"measurement": "selectivity index (SI) wrt HEK cell line", "setting": "[1]; HOP92 versus HEK293", "result": 1.26},
      {"measurement": "IC50", "setting": "[2]; HCT-116", "result": "> 20", "unit": "µM"},
      {"measurement": "inhibition at 20 µM", "setting": "[2]; HCT-116, 48 h, read-out: Cytotoxic Activity (% Growth Inhibition)", "result": "4.1 ± 0.97", "unit": "%"},
      {"measurement": "IC50", "setting": "[3]", "result": "> 20", "unit": "µM"},
      {"measurement": "inhibition at 20 µM", "setting": "[3]; 48 h, read-out: Cytotoxic Activity (% Growth Inhibition)", "result": "27.6 ± 0.89", "unit": "%"},
      {"measurement": "IC50", "setting": "HOP62", "result": 13, "unit": "µM"},
      {"measurement": "IC50", "setting": "HOP92", "result": 38.6, "unit": "µM"},
      {"measurement": "Cytotoxic Activity (% Growth Inhibition)", "setting": "A549 (lung carcinoma); A549, 20 μM concentration, MTT, 48 h, 20 µM", "result": "82.2 ± 0.78", "unit": "%"},
      {"measurement": "potency relative to andrographolide (times / fold more potent)", "setting": "A549 (lung carcinoma); A549, ratio of IC50 values", "result": "~7"},
      {"measurement": "IC50", "setting": "A549 (lung carcinoma); Homo sapiens, A549", "result": 3.5, "unit": "µM"},
      {"measurement": "inhibition at 20 µM", "setting": "A549 (lung carcinoma); Homo sapiens, A549, 48 h, read-out: Cytotoxic Activity (% Growth Inhibition), A549, 20 μM concentration, MTT, 48 h", "result": 82, "unit": "%"},
      {"measurement": "nuclear morphology / apoptosis (DAPI staining)", "setting": "A549 cells [4]", "result": "nuclear morphological changes; also recorded: altered staining pattern, apoptotic bodies, and condensed chromatin; also recorded: induces apoptosis"},
      {"measurement": "intracellular ROS generation", "setting": "A549 cells [5]; 1 μM", "result": "increases reactive oxygen species (ROS); also recorded: significantly induced more ROS generation"},
      {"measurement": "intracellular ROS levels", "setting": "A549 cells [5]; 3.5 and 5 μM", "result": "ROS levels decrease"},
      {"measurement": "mitochondrial membrane potential (MMP)", "setting": "A549 cells [6]", "result": "disturbed mitochondrial membrane potential (MMP); also recorded: significant reduction in MMP; also recorded: disturbs mitochondrial membrane potential"},
      {"measurement": "IC50", "setting": "MCF-7 (breast carcinoma); MCF7", "result": 14.6, "unit": "µM"},
      {"measurement": "inhibition at 20 µM", "setting": "MCF-7 (breast carcinoma); MCF7, 48 h, read-out: Cytotoxic Activity (% Growth Inhibition)", "result": "54 ± 0.74", "unit": "%"}
    ]}
  ]
}
